Experimental data taken from paper PMC4515784 (Journal of Medicinal Chemistry, 2015).

Columns and labels:
[1] = target: HA-hSERT (Homo sapiens, UniProt P31645); experiment: hSERT photoaffinity labeling in HA-hSERT LLCPK1 cells; format: binding
[2] = Reversed-phase HPLC relative lipophilicity; format: physicochemical; settings: C-18 column, 45% MeOH/CH3CN (1:1) and 55% water with Et3N and HOAc, 3.0 mL/min
Outline: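 Waters C-18 Nova-Pak column (8 × 100 mm, 6 μm, radial compression). Organic phase MeOH/CH3CN 1:1 v/v; aqueous phase contained Et3N (2.1% v/v) and HOAc (2.8% v/v). Isocratic 45% organic/55% aqueous at 3.0 mL/min, with one analogue run at 42%/58%. Retention time and k′ recorded for radioiodinated products, matched to nonradioactive standards by coelution.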

[3] = target: hSERT (Homo sapiens, UniProt P31645); format: cell-based
Sequence of hSERT (P31645 whole entry): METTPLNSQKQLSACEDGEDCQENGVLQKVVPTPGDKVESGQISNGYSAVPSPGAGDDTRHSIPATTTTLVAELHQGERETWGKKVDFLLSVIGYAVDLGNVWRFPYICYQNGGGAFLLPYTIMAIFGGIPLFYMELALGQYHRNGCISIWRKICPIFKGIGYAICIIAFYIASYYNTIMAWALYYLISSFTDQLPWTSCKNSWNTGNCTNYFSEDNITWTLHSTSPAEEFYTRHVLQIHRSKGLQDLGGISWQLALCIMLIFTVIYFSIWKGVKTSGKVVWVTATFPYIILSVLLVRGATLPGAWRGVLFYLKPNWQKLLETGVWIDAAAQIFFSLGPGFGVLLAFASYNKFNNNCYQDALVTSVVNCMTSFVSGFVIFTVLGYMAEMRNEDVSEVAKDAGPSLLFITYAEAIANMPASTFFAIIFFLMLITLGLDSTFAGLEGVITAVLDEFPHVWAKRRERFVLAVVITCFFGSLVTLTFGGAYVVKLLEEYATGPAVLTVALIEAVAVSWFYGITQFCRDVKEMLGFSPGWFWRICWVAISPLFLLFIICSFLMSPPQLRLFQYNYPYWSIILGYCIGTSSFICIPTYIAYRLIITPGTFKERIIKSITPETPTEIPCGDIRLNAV

Sequence of HA-hSERT (P31645 whole entry): as above

With `CN(CCC[C@@]1(c2ccc(F)cc2)OCc2cc(C#N)ccc21)CCc1ccc(N=[N+]=[N-])c([125I])c1` [[^125I]15, (S)-1-(3-((4-Azido-3-[^125I]-iodophenethyl)(methyl)amino)propyl)-1-(4-fluorophenyl)-1,3-dihydroisobenzofuran-5-carbonitrile] the “Irreversible (covalent) labeling of hSERT upon photoactivation” value (from here on “Irreversible (covalent) labeling”) [1] was “covalently label” and the “Capacity factor k′ (relative lipophilicity)” value [2] was 18.3.
With `CN(C)CCC[C@@]1(c2ccc(F)cc2)OCc2cc(CNC(=O)CCc3ccc(N=[N+]=[N-])c([125I])c3)ccc21` [[^125I]22, (S)-3-(4-Azido-3-[^125I]-iodophenyl)-N-((1-(3-(dimethylamino)propyl)-1-(4-fluorophenyl)-1,3-dihydroisobenzofuran-5-yl)methyl)propanamide] the “Effect of (S)-citalopram preincubation on irreversible hSERT labeling (in words)” value [1] was “completely eliminated”, the “Irreversible (covalent) labeling” value [1] was “covalently label” and the “Capacity factor k′ (relative lipophilicity)” value [2] was 10.4.
For `CN(C)CCC[C@@]1(c2ccc(F)cc2)OCc2cc(CNC(=O)c3ccc(N=[N+]=[N-])c([125I])c3)ccc21` [[^125I]26, (S)-4-Azido-N-((1-(3-(dimethylamino)propyl)-1-(4-fluorophenyl)-1,3-dihydroisobenzofuran-5-yl)methyl)-3-[^125I]-iodobenzamide], the “Effect of (S)-citalopram preincubation on irreversible hSERT labeling (in words)” value [1] was “completely eliminated”, the “Irreversible (covalent) labeling” value [1] was “covalently label” and the “Capacity factor k′ (relative lipophilicity)” value [2] was 10.6.
With `CN(CCC[C@@]1(c2ccc(F)cc2)OCc2cc(C#N)ccc21)CCc1ccc(N=[N+]=[N-])c(I)c1` [compound 15, (S)-1-(3-((4-Azido-3-iodophenethyl)(methyl)amino)propyl)-1-(4-fluorophenyl)-1,3-dihydroisobenzofuran-5-carbonitrile] the “Reduction in WT hSERT affinity compared to (S)-citalopram” value (“Reduction in WT hSERT affinity” for short) [3] was 100 fold.
In the case of `CN(C)CCC[C@@]1(c2ccc(F)cc2)OCc2cc(CNC(=O)CCc3ccc(N=[N+]=[N-])c(I)c3)ccc21` [compound 22, (S)-3-(4-Azido-3-iodophenyl)-N-((1-(3-(dimethylamino)propyl)-1-(4-fluorophenyl)-1,3-dihydroisobenzofuran-5-yl)methyl)propanamide], the “Reduction in WT hSERT affinity” value [3] is reported as 17 fold.
With `CN(C)CCC[C@@]1(c2ccc(F)cc2)OCc2cc(CNC(=O)c3ccc(N=[N+]=[N-])c(I)c3)ccc21` [compound 26, (S)-4-Azido-N-((1-(3-(dimethylamino)propyl)-1-(4-fluorophenyl)-1,3-dihydroisobenzofuran-5-yl)methyl)-3-iodobenzamide] the “Reduction in WT hSERT affinity” value [3] was 11 fold.
